Reference: ChEMBL document CHEMBL1828561, “Identification of a potent and selective free fatty acid receptor 1 (FFA1/GPR40) agonist with favorable physicochemical and in vitro ADME properties” (J Med Chem, 2011)
≈ marks a conversion by molar mass, not a printed value. Calls of active or inactive are those of the source. The calls are words filed in the database; no cut-off is given here.

Tests used:
[1] = molecular target: T1, Free fatty acid receptor 1 (Homo sapiens, UniProt O14842); test: Agonist activity at human FFA1 receptor expressed in human HEK293 assessed as accumulation of IP1 by time-resolved fluorescence assay; assay type: functional, cell-based
Procedure, shortened: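 Doxycycline-inducible FLAG-tagged human FFA1 in Flp-In T-Rex HEK293 cells, 100 000 cells/well (384-well). 20 min at 37 °C, then ligands in HBSS/10 mM HEPES/50 mM LiCl for 30 min. HTRF IP1 kit (d2 conjugate, Eu cryptate anti-IP1), 60 min at room temperature. 665/620 nm ratio expressed as ΔF%, normalized to maximal response at 10 μM of the reference agonist; n = 5.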

[2] = test system: 1321-N1; test: Selectivity for human FFA1 receptor expressed in human 1321N1 cells over Ca2+ channel; assay type: cell-based
[3] = test system: HEK293; test: Selectivity for human FFA1 receptor expressed in human 1321N1 cells over human FFA2 receptor expressed in HEK293 cells at 10 uM; assay type: cell-based
[4] = molecular target: T1, Free fatty acid receptor 1; test: Agonist activity at human FFA1 receptor expressed in human 1321N1 cells assessed as calcium mobilization by fluorescence spectrophotometry; assay type: functional, cell-based
[5] = test system: 1321-N1; test: Selectivity for human FFA1 receptor expressed in human 1321N1 cells over 5HT3 receptor; assay type: cell-based
[6] = test system: 1321-N1; test: Selectivity for human FFA1 receptor expressed in human 1321N1 cells over beta2 receptor; assay type: cell-based
[7] = test system: 1321-N1; test: Selectivity for human FFA1 receptor expressed in human 1321N1 cells over sst receptor; assay type: cell-based
[8] = test system: 1321-N1; test: Selectivity for human FFA1 receptor expressed in human 1321N1 cells over A1 receptor; assay type: cell-based
[9] = molecular target: Free fatty acid receptor 1 (Rattus norvegicus) (UniProt Q8K3T4); test: Agonist activity at FFA1 receptor in rat INS-1E cells assessed as increase in glucose-stimulated insulin production at 10 uM after 1 hr by radioimmunoassay in presence of 2.8 mM glucose; assay type: functional, cell-based
Procedure, shortened: (§1)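 Rat INS-1E cells seeded at 100 000 cells/mL in 24-well plates for 2 days. Incubated 1 h at 37 °C in pH 7.4 HEPES-bicarbonate saline with 1 mM CaCl2 and 0.5 g/L fatty-acid-free BSA plus test substance. Secreted insulin and acid-ethanol-extracted content measured by radioimmunoassay. Mean ± SE, n = 8.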

[10] = test system: 1321-N1; test: Selectivity for human FFA1 receptor expressed in human 1321N1 cells over A3 receptor; assay type: cell-based
[11] = test system: 1321-N1; test: Selectivity for human FFA1 receptor expressed in human 1321N1 cells over B2 receptor; assay type: cell-based
[12] = test system: 1321-N1; test: Selectivity for human FFA1 receptor expressed in human 1321N1 cells over dopamine transporter; assay type: cell-based
[13] = molecular target: CYP2C19 (Homo sapiens, UniProt P33261); test: Inhibition of CYP2C19 at 10 uM; assay type: ADME
[14] = test system: 1321-N1; test: Selectivity for human FFA1 receptor expressed in human 1321N1 cells over beta1 receptor; assay type: cell-based
[15] = test system: 1321-N1; test: Selectivity for human FFA1 receptor expressed in human 1321N1 cells over 5HT1A receptor; assay type: cell-based
[16] = test system: 1321-N1; test: Selectivity for human FFA1 receptor expressed in human 1321N1 cells over Y1 receptor; assay type: cell-based
[17] = test system: 1321-N1; test: Selectivity for human FFA1 receptor expressed in human 1321N1 cells over Delta2 receptor; assay type: cell-based
[18] = test system: 1321-N1; test: Selectivity for human FFA1 receptor expressed in human 1321N1 cells over D1 receptor; assay type: cell-based
[19] = test system: 1321-N1; test: Selectivity for human FFA1 receptor expressed in human 1321N1 cells over Mu receptor; assay type: cell-based
[20] = test system: 1321-N1; test: Selectivity for human FFA1 receptor expressed in human 1321N1 cells over 5HT2B receptor; assay type: cell-based
[21] = molecular target: Free fatty acid receptor 1 (Rattus norvegicus) (UniProt Q8K3T4); test: Agonist activity at FFA1 receptor in rat INS-1E cells assessed as increase in glucose-stimulated insulin production at 10 uM after 1 hr by radioimmunoassay in presence of 12 mM glucose; assay type: functional, cell-based; procedure, shortened: as §1
[22] = molecular target: CYP3A4 (Homo sapiens, UniProt P08684); test: Inhibition of CYP3A4 at 10 uM; assay type: ADME
[23] = test system: 1321-N1; test: Selectivity for human FFA1 receptor expressed in human 1321N1 cells over 5HT6 receptor; assay type: cell-based
[24] = test system: 1321-N1; test: Selectivity for human FFA1 receptor expressed in human 1321N1 cells over NTS1 receptor; assay type: cell-based
[25] = test system: 1321-N1; test: Selectivity for human FFA1 receptor expressed in human 1321N1 cells over MT1 receptor; assay type: cell-based
[26] = Permeability across methotrexate treated human HT-29 cells assessed as compound recovery; assay type: ADME, cell-based; conditions: read-out: Activity
Procedure, shortened: (§2)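 HT29-MTX mucus-producing cells, passage 32, grown 23 days (TEER > 750 Ω cm²). Compound at 100 μM (10 mM DMSO stock diluted 1:100 in buffer). […] Non-permeated drug measured for recovery. Monolayer integrity checked by 20 μM carboxyfluorescein after 1 h and TEER.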

[27] = Inhibition of P-glycoprotein at 100 uM
Procedure, shortened: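 P-glycoprotein inhibition tested at 100 μM compound.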

[28] = test system: 1321-N1; test: Selectivity for human FFA1 receptor expressed in human 1321N1 cells over M1 receptor; assay type: cell-based
[29] = Apparent permeability across methotrexate treated human HT-29 cells; assay type: ADME, cell-based; procedure, shortened: as §2
[30] = test system: 1321-N1; test: Selectivity for human FFA1 receptor expressed in human 1321N1 cells over CXCR2 receptor; assay type: cell-based
[31] = test system: 1321-N1; test: Selectivity for human FFA1 receptor expressed in human 1321N1 cells over GAL2 receptor; assay type: cell-based
[32] = test system: 1321-N1; test: Selectivity for human FFA1 receptor expressed in human 1321N1 cells over kappa receptor; assay type: cell-based
[33] = test system: 1321-N1; test: Selectivity for human FFA1 receptor expressed in human 1321N1 cells over M2 receptor; assay type: cell-based
[34] = Aqueous solubility of the compound in PBS at pH 7.4; assay type: physicochemical
Procedure, shortened: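 Solubility measured in PBS at pH 7.4.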

[35] = test system: Liver; test: Metabolic stability in human liver S9 fraction; assay type: ADME, subcellular
[36] = test system: 1321-N1; test: Selectivity for human FFA1 receptor expressed in human 1321N1 cells over GABA receptor; assay type: cell-based
[37] = test system: 1321-N1; test: Selectivity for human FFA1 receptor expressed in human 1321N1 cells over CCK1 receptor; assay type: cell-based
[38] = test system: 1321-N1; test: Selectivity for human FFA1 receptor expressed in human 1321N1 cells over alpha1 receptor; assay type: cell-based
[39] = test system: 1321-N1; test: Selectivity for human FFA1 receptor expressed in human 1321N1 cells over 5HT2A receptor; assay type: cell-based
[40] = test system: 1321-N1; test: Selectivity for human FFA1 receptor expressed in human 1321N1 cells over MC4 receptor; assay type: cell-based
[41] = test system: HEK293; test: Selectivity for human FFA1 receptor expressed in human 1321N1 cells over human FFA3 receptor expressed in HEK293 cells at 10 uM; assay type: cell-based
[42] = test system: 1321-N1; test: Selectivity for human FFA1 receptor expressed in human 1321N1 cells over PPARgamma receptor; assay type: cell-based
[43] = test system: 1321-N1; test: Selectivity for human FFA1 receptor expressed in human 1321N1 cells over NOP receptor; assay type: cell-based
[44] = test system: 1321-N1; test: Selectivity for human FFA1 receptor expressed in human 1321N1 cells over 5HT transporter; assay type: cell-based
[45] = test system: 1321-N1; test: Selectivity for human FFA1 receptor expressed in human 1321N1 cells over 5HT7 receptor; assay type: cell-based
[46] = molecular target: CYP2D6 (Homo sapiens, UniProt P10635); test: Inhibition of CYP2D6 at 10 uM; assay type: ADME
[47] = test system: 1321-N1; test: Selectivity for human FFA1 receptor expressed in human 1321N1 cells over CCR1 receptor; assay type: cell-based
[48] = Plasma protein binding in human; assay type: ADME, cell-free; conditions: read-out: PPB (converted)

T1 sequence (O14842 whole entry): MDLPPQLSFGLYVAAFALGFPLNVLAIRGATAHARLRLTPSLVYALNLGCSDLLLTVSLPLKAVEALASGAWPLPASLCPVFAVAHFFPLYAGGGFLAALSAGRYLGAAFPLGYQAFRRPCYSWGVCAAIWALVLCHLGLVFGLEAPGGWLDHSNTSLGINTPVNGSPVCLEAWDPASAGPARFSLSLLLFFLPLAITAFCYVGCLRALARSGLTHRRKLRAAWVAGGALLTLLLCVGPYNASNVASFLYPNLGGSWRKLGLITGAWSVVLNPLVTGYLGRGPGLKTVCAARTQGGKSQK
Free fatty acid receptor 1 (Rattus norvegicus), sequence (Q8K3T4 whole entry): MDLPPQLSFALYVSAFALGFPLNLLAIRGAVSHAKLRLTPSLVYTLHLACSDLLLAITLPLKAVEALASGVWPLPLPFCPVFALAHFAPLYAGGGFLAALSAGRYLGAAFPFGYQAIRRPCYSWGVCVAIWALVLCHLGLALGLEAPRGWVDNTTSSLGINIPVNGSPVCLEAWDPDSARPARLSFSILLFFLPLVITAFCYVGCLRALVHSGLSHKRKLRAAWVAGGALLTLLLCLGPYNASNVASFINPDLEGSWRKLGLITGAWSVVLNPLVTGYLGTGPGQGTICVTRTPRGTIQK
CYP2C19, sequence (P33261 whole entry): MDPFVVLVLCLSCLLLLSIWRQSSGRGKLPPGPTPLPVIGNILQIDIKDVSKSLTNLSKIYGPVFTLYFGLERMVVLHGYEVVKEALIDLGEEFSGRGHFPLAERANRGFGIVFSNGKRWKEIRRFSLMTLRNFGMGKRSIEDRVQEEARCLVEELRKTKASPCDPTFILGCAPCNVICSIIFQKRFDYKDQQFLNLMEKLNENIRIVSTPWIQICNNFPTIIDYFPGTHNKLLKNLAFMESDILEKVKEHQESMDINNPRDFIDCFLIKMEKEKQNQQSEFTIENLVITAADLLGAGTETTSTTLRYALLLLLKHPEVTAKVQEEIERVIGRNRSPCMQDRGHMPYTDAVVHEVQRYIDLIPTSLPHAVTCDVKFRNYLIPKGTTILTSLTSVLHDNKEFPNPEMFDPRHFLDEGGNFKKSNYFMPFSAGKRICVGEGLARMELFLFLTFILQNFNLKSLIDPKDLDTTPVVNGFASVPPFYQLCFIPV
CYP2D6, sequence (P10635 whole entry): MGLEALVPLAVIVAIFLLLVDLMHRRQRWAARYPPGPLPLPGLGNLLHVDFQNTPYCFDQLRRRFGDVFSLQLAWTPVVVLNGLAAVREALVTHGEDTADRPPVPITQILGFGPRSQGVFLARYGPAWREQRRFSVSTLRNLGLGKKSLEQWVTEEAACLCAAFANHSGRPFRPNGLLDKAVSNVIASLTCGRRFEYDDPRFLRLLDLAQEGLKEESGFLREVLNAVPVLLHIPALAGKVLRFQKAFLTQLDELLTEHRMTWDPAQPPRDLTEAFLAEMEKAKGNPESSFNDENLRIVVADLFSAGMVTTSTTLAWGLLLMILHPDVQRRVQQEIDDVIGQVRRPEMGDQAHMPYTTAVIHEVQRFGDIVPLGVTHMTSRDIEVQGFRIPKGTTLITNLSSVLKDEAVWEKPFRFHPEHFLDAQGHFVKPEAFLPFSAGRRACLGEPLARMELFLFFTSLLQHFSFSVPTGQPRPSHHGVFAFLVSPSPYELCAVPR
CYP3A4, sequence (P08684 whole entry): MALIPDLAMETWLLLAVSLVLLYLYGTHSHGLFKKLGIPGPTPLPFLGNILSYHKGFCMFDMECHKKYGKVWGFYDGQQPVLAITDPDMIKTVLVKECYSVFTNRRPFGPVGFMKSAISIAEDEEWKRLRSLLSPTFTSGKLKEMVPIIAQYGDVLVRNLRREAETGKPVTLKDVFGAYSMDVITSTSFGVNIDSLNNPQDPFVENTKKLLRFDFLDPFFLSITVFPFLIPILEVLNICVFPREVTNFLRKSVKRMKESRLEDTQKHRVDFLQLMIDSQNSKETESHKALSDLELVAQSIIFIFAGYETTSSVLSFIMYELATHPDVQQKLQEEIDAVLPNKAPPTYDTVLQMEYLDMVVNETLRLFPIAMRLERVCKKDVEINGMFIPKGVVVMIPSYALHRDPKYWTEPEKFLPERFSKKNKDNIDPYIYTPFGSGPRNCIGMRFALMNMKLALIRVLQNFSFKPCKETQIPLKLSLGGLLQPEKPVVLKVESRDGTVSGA

- Activity [1]: Active
- EC50 [4]: 40.7 nM
- Activity [9]: inactive
- inhibition at 10 µM [13]: -7%
- Activity [21]: 60%
- inhibition at 10 µM [22]: 5%
- recovery [26]: 63%
- inhibition [27]: -1.9%
- Papp [29]: 16.4 ×10⁻⁶ cm/s
- solubility [34]: 199 µM (≈ 63.7 µg/mL)
- Stability [35]: 97%
- inhibition at 10 µM [46]: 5%
- fraction unbound [48]: 0.031
Compound: O=C(O)CCc1ccc(C#Cc2cc(Cl)nc(Cl)c2)cc1
- Selectivity ratio [2]: > 100
- Selectivity ratio [3]: > 100
- Selectivity ratio [5]: > 100
- Selectivity ratio [6]: > 100
- Selectivity ratio [7]: > 100
- Selectivity ratio [8]: > 100
- Selectivity ratio [10]: > 100
- Selectivity ratio [11]: > 100
- Selectivity ratio [12]: > 100
- Selectivity ratio [14]: > 100
- Selectivity ratio [15]: > 100
- Selectivity ratio [16]: > 100
- Selectivity ratio [17]: > 100
- Selectivity ratio [18]: > 100
- Selectivity ratio [19]: > 100
- Selectivity ratio [20]: > 100
- Selectivity ratio [23]: > 100
- Selectivity ratio [24]: > 100
- Selectivity ratio [25]: > 100
- Selectivity ratio [28]: > 100
- Selectivity ratio [30]: > 100
- Selectivity ratio [31]: > 100
- Selectivity ratio [32]: > 100
- Selectivity ratio [33]: > 100
- Selectivity ratio [36]: > 100
- Selectivity ratio [37]: > 100
- Selectivity ratio [38]: > 100
- Selectivity ratio [39]: > 100
- Selectivity ratio [40]: > 100
- Selectivity ratio [41]: > 100
- Selectivity ratio [42]: > 100
- Selectivity ratio [43]: > 100
- Selectivity ratio [44]: > 100
- Selectivity ratio [45]: > 100
- Selectivity ratio [47]: > 100
